One assay concerns the target Coagulation factor X (Homo sapiens, UniProt P00742). In words: Inhibition of human factor 10a using N-Z-D-Arg-Gly-Arg-pNA, S-2765 chromogenic substrate.
For assay [1], the system named is Plasma. In words: Anticoagulant activity in citrated rabbit plasma assessed as drug concentration required to double plasma clotting time preincubated for 10 mins at 37 degC by coagulometry. In kind it is functional, Oryctolagus cuniculus. In a few lines: (§1)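 Test compound or DMSO added to citrated rabbit plasma (3.8% sodium citrate, 10:90 v/v) and preincubated 10 min at 37 °C. PT and aPTT clotting times measured on a coagulometer with commercial kits. Activity expressed as the concentration needed to double plasma clotting time (CT2, μM).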

For assay [2], the system named is Plasma. As to the kind of experiment: Anticoagulant activity in citrated rabbit plasma assessed as activated partial thromboplastin time preincubated for 10 mins at 37 degC by coagulometry. Type of assay: functional, Oryctolagus cuniculus. In a few lines:
as §1

Chain of Coagulation factor X (P00742 41-179 limits assumed): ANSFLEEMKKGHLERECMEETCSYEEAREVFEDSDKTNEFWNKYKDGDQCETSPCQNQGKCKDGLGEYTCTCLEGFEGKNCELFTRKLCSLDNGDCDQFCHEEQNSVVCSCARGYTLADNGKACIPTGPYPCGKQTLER
Chain of Coagulation factor X (P00742 235-488 limits assumed): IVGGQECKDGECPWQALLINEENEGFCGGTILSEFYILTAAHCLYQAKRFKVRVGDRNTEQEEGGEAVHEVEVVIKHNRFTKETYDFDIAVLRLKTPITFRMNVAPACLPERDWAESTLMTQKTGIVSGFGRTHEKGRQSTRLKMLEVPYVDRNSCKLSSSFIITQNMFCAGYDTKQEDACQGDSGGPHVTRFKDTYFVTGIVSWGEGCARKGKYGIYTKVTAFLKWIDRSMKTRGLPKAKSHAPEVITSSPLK

`O=C(NC[C@@H]1OC(=O)N2c3ccc(N4CCOCC4=O)cc3OC[C@H]12)c1ccc(Cl)s1`: on Coagulation factor X, inhibition was half-maximal at 57.8 nM (IC50). With `CC(=O)N(C)c1ccc2c(c1)OC[C@H]1[C@H](CNC(=O)c3ccc(Cl)s3)OC(=O)N21`, on Coagulation factor X, it took 87.2 nM to reach half-maximal inhibition (IC50). As to `O=C(NC[C@@H]1OC(=O)N2c3ccc(N4CCOC4=O)cc3OC[C@@H]12)c1ccc(Cl)s1`, the IC50 against Coagulation factor X stood at 730 nM. On to `O=C(NC[C@@H]1OC(=O)N2c3ccc(N4CCC5(CC4=O)OCCO5)cc3OC[C@@H]12)c1ccc(Cl)s1`, for which the IC50 at Coagulation factor X worked out at 2510 nM.

The molecule `CO[C@@H]1CCN(c2ccc3c(c2)OC[C@H]2[C@H](CNC(=O)c4ccc(Cl)s4)OC(=O)N32)C(=O)C1` registered an IC50 at Coagulation factor X of 590 nM. Regarding `CO[C@H]1CCN(c2ccc3c(c2)OC[C@H]2[C@H](CNC(=O)c4ccc(Cl)s4)OC(=O)N32)C(=O)C1`, the IC50 on Coagulation factor X is 1860 nM. The molecule `O=C(NC[C@@H]1OC(=O)N2c3ccc(N4CC[C@@H](O)CC4=O)cc3OC[C@@H]12)c1ccc(Cl)s1` returned an IC50 at Coagulation factor X of 130 nM.

Turning to `O=C(NC[C@@H]1OC(=O)N2c3ccc(N4CC[C@H](F)CC4=O)cc3OC[C@@H]12)c1ccc(Cl)s1`, it took 46.6 nM to reach half-maximal inhibition against Coagulation factor X (IC50). `O=C(NC[C@@H]1OC(=O)N2c3ccc(N4CC[C@H](O)CC4=O)cc3OC[C@@H]12)c1ccc(Cl)s1`: 1220 nM corresponded to half-maximal inhibition at Coagulation factor X (IC50). `O=C(NC[C@@H]1OC(=O)N2c3ccc(N4CC[C@@H](F)CC4=O)cc3OC[C@@H]12)c1ccc(Cl)s1` yielded an IC50 at Coagulation factor X of 40.6 nM. `O=C(NC[C@@H]1OC(=O)N2c3ccc(N4CCNCC4=O)cc3OC[C@@H]12)c1ccc(Cl)s1` came in with an IC50 against Coagulation factor X of 190 nM.

In turn, `CN1CCN(c2ccc3c(c2)OC[C@H]2[C@H](CNC(=O)c4ccc(Cl)s4)OC(=O)N32)C(=O)C1` registered an IC50 against Coagulation factor X of 2210 nM. On Coagulation factor X, `CCN1CCN(c2ccc3c(c2)OC[C@H]2[C@H](CNC(=O)c4ccc(Cl)s4)OC(=O)N32)C(=O)C1` yielded an IC50 of 15800 nM. For the molecule `O=C(NC[C@@H]1OC(=O)N2c3ccc(N4CCN(Cc5ccccc5)CC4=O)cc3OC[C@@H]12)c1ccc(Cl)s1`, half-maximal inhibition on Coagulation factor X (IC50) was put at 11400 nM. As to `CC(=O)N1CCN(c2ccc3c(c2)OC[C@H]2[C@H](CNC(=O)c4ccc(Cl)s4)OC(=O)N32)C(=O)C1`, inhibition on Coagulation factor X was half-maximal at 74.8 nM (IC50). `CS(=O)(=O)N1CCN(c2ccc3c(c2)OC[C@H]2[C@H](CNC(=O)c4ccc(Cl)s4)OC(=O)N32)C(=O)C1` showed an IC50 on Coagulation factor X of 4180 nM. On Coagulation factor X, `O=C(NC[C@@H]1OC(=O)N2c3ccc(N4CCN(S(=O)(=O)c5ccccc5)CC4=O)cc3OC[C@@H]12)c1ccc(Cl)s1` displayed an IC50 of 5530 nM. Regarding `O=C(NC[C@@H]1OC(=O)N2c3ccc(N4CCOCC4=O)cc3OC[C@@H]12)c1ccc(Cl)cc1`, the IC50 against Coagulation factor X turned out to be 160 nM. The Activity with Plasma [1] amounted to 1.06 µM. Further, the 2aPTT in the assay on Plasma [2] turned out to be 0.93 µM.

`O=C(NC[C@@H]1OC(=O)N2c3ccc(N4CCOCC4=O)cc3OC[C@@H]12)c1ccc(Cl)cn1`: on Coagulation factor X, the IC50 worked out at 710 nM. The same measure, in the same setting: the same measure for `COc1ccc(C(=O)NC[C@@H]2OC(=O)N3c4ccc(N5CCOCC5=O)cc4OC[C@@H]23)cc1`: 4780 nM; for `O=C(NC[C@@H]1OC(=O)N2c3ccc(N4CCOCC4=O)cc3OC[C@@H]12)c1cc(Cl)c(Cl)s1`: 8080 nM; for `O=C(NC[C@@H]1OC(=O)N2c3ccc(N4CCOCC4=O)cc3OC[C@@H]12)c1cnc(Cl)s1`: 7060 nM. On to `O=C(NC[C@@H]1OC(=O)N2c3ccc(N4CCOCC4=O)cc3OC[C@@H]12)c1cc2cccc(Cl)c2s1`, for which, on Coagulation factor X, the IC50 was over 100000 nM. On the same count and under the same terms, the same measure for `O=C(NC[C@@H]1OC(=O)N2c3ccc(N4CCOCC4=O)cc3OC[C@@H]12)c1cc2ccc(Cl)cc2s1`: 1750 nM; for `O=C(NC[C@@H]1OC(=O)N2c3ccc(N4CCOCC4=O)cc3OC[C@@H]12)c1cc2cc(Cl)ccc2s1`: 25900 nM; for `O=C(NC[C@@H]1OC(=O)N2c3ccc(N4CCOCC4=O)cc3OC[C@@H]12)c1cc2c(Cl)cccc2s1`: over 100000 nM. The molecule `O=C(NC[C@@H]1OC(=O)N2c3ccc(N4CCOCC4=O)cc3OC[C@@H]12)c1sc2cc(Cl)ccc2c1Cl` yielded an IC50 on Coagulation factor X of over 100000 nM. On Coagulation factor X, `O=C(CSCCCl)NC[C@@H]1OC(=O)N2c3ccc(N4CCOCC4=O)cc3OC[C@@H]12` registered an IC50 of over 100000 nM. Still for that read-out and setting: the same measure for `O=C(NC[C@@H]1OC(=O)N2c3ccc(N4CCOCC4=O)cc3OC[C@@H]12)C(Cl)Cl`: 52700 nM. On Coagulation factor X, `O=C(NC[C@@H]1OC(=O)N2c3ccc(N4CCOCC4=O)cc3OC[C@@H]12)Nc1ccc(Cl)s1` showed an IC50 of 88.5 nM. On the same count and under the same terms, to `O=C(NC[C@@H]1OC(=O)N2c3ccc(N4CCOCC4=O)cc3OC[C@@H]12)Nc1ccc(Cl)cc1` belongs 32.1 nM.

For the molecule `O=C(NC[C@@H]1OC(=O)N2c3ccc(N4CCOCC4=O)cc3OC[C@@H]12)C(=O)Nc1ccc(Cl)s1`, at Coagulation factor X, half-maximal inhibition (IC50) required 560 nM. Molecule `O=C(NC[C@@H]1OC(=O)N2c3ccc(N4CCOCC4=O)cc3OC[C@@H]12)C(=O)Nc1ccc(Cl)cn1` came in with an IC50 against Coagulation factor X of 1210 nM.

Consider `O=C(NC[C@@H]1OC(=O)N2c3ccc(N4CCOCC4=O)cc3OC[C@@H]12)C(=O)Nc1ccc(Cl)cc1`, for which, at Coagulation factor X, the concentration for half-maximal inhibition (IC50) was found to be 310 nM. As to `O=C(Nc1ccc(Cl)s1)[C@@H]1OC(=O)N2c3ccc(N4CCOCC4=O)cc3OC[C@@H]12`, the IC50 at Coagulation factor X is over 100000 nM. `O=C(Nc1ccc(Cl)cn1)[C@@H]1OC(=O)N2c3ccc(N4CCOCC4=O)cc3OC[C@@H]12` registered an IC50 at Coagulation factor X of over 100000 nM. `O=C(NC[C@@H]1OC(=O)N2c3ccc(N4CCCCC4=O)cc3SC[C@@H]12)c1ccc(Cl)s1` had an IC50 against Coagulation factor X of 4.89 nM. Further, in the assay with Plasma [1], the Activity was 0.64 µM. In addition, the 2aPTT in the assay with Plasma [2] was determined as 0.62 µM.

Turning to `O=C(NC[C@@H]1OC(=O)N2c3ccc(N4CCOCC4=O)cc3SC[C@@H]12)c1ccc(Cl)cc1`, at Coagulation factor X, the IC50 is 45.2 nM. With `O=C(NC[C@@H]1OC(=O)N2c3ccc(N4CCOCC4=O)cc3[S+]([O-])C[C@@H]12)c1ccc(Cl)s1` (some centres undefined), the IC50 at Coagulation factor X worked out at 64 nM. Consider `O=C(NC[C@@H]1OC(=O)N2c3ccc(N4CCCCC4=O)cc3S(=O)(=O)C[C@@H]12)c1ccc(Cl)s1`, for which it took 50.5 nM to reach half-maximal inhibition at Coagulation factor X (IC50).

On to `CS(=O)(=O)c1ccccc1-c1ccc2c(c1)SC[C@H]1[C@H](CNC(=O)c3ccc(Cl)s3)OC(=O)N21`, for which the midpoint of inhibition against Coagulation factor X, the IC50, lay at 20.9 nM.

Consider `CS(=O)(=O)c1ccccc1-c1ccc2c(c1)SC[C@H]1[C@H](CNC(=O)c3ccc(Cl)cc3)OC(=O)N21`, for which the IC50 on Coagulation factor X is 1610 nM. Still for that read-out and setting: to `O=C(NC[C@@H]1OC(=O)N2c3ccc(N4CCCCC4=O)cc3CC[C@@H]12)c1ccc(Cl)s1` belongs 6.59 nM; to `CC(C)(C)OC(=O)N1C[C@H]2[C@H](CNC(=O)c3ccc(Cl)s3)OC(=O)N2c2ccc(N3CCCCC3=O)cc21`, 8180 nM.

In turn, `O=C(NC[C@@H]1OC(=O)N2c3ccc(N4CCCCC4=O)cc3NC[C@@H]12)c1ccc(Cl)s1` gave an IC50 at Coagulation factor X of 15.2 nM.

The IC50 is the midpoint of a concentration-inhibition curve. A higher IC50 goes with lower potency.

For the origin of these results see ChEMBL document CHEMBL3351225, “Design, synthesis, and structure-activity and structure-pharmacokinetic relationship studies of novel [6,6,5] tricyclic fused oxazolidinones leading to the discovery of a potent, selective, and orally bioavailable FXa inhibitor” (J Med Chem, 2014).
